We go through one compound from ChEMBL document CHEMBL4229344 (Eur J Med Chem, 2018).

Data set [1] concerns the target Mitogen-activated protein kinase kinase kinase kinase 3 (Homo sapiens) (UniProt Q8IVH8). Briefly: Binding affinity to wild-type human partial length MAP4K3 (M1 to D301 residues) expressed in bacterial expression system assessed as residual binding level at 1 uM by Kinomescan method relative to control.
For data set [2], the target named is Proto-oncogene tyrosine-protein kinase ROS (Homo sapiens) (UniProt P08922). Kind of data set: Binding affinity to wild-type human partial length ROS1 (A1921 to N2240 residues) expressed in bacterial expression system assessed as residual binding level at 1 uM by Kinomescan method relative to control.
Data set [3] deals with Tyrosine-protein kinase ABL1 (Homo sapiens), P00519 [F317L]. Kind of data set: Binding affinity to human phosphorylated ABL1 F317L mutant (S229 to K512 residues) expressed in mammalian expression system assessed as residual binding level at 1 uM by Kinomescan method relative to control. In a few lines:
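Single-concentration (1 μM) competition-binding screen run by KINOMEscan against a panel of 468 purified kinases and mutants. The read-out is the relative binding activity of the test compound to each kinase.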

Data set [4] addresses Wee1-like protein kinase (Homo sapiens) (UniProt P30291). Briefly: Binding affinity to wild-type human partial length WEE1 (M291 to K575 residues) expressed in bacterial expression system assessed as residual binding level at 1 uM by Kinomescan method relative to control. In outline: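 KINOMEscan competition binding against a panel of 468 purified kinases/mutants, compound tested at 1 μM; readout is relative binding activity versus control.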

Data set [5] has as its target Ankyrin repeat and protein kinase domain-containing protein 1 (Homo sapiens) (UniProt Q8NFD2). Briefly: Binding affinity to wild-type human partial length ANKK1 (M1 to A305 residues) expressed in mammalian expression system assessed as residual binding level at 1 uM by Kinomescan method relative to control. In a few lines: (§1)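 Single-concentration KINOMEscan (DiscoverX) binding screen at 1 μM against a panel of 468 purified kinases and mutants. The read-out is binding relative to control.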

In data set [6] the target is Serine/threonine-protein kinase PAK 3 (Homo sapiens) (UniProt O75914). Briefly: Binding affinity to wild-type human full length PAK3 (M1 to R544 residues) expressed in bacterial expression system assessed as residual binding level at 1 uM by Kinomescan method relative to control. In a few lines:
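KINOMEscan competition binding against 468 purified kinases/mutants, test compound at 1 µM; residual binding relative to control.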

Data set [7] has as its target 5'-AMP-activated protein kinase catalytic subunit alpha-2 (Homo sapiens) (UniProt P54646). Briefly: Binding affinity to wild-type human partial length AMPK alpha2 (M1 to E306 residues) expressed in bacterial expression system assessed as residual binding level at 1 uM by Kinomescan method relative to control. In a few lines:
as §1

Data set [8] in a line: AUC (0 to t) in Sprague-Dawley rat at 1 mg/kg, iv. It is filed as ADME, organism-based. The following applies: in vivo. In a few lines: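 Male Sprague-Dawley rats (6–8 weeks) fasted overnight, dosed IV or orally; compound dissolved in 5% DMSO/40% PEG400/55% saline (dosing solution 1 mg/mL). Blood (~0.2 mL) from jugular vein into heparin; IV sampling 1 min–8 h, oral 5 min–24 h. Plasma separated by centrifugation at 2–8 °C, stored at −80 °C until analysis.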

Data set [9] addresses Tyrosine-protein kinase Fgr (Homo sapiens) (UniProt P09769). Kind of data set: Binding affinity to wild-type human partial length FGR (L233 to T529 residues) expressed in bacterial expression system assessed as residual binding level at 1 uM by Kinomescan method relative to control. In a few lines: (§2)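 Kinome-wide competition binding screen against a panel of 468 purified kinases/mutants, with the test compound at a single concentration of 1 μM. Read-out is the relative binding activity of each kinase in the presence of compound.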

In data set [10] the target is RAC-beta serine/threonine-protein kinase (Homo sapiens) (UniProt P31751). Briefly: Binding affinity to wild-type human partial length AKT2 expressed in bacterial expression system assessed as residual binding level at 1 uM by Kinomescan method relative to control. In outline: as §1
Sequence of RAC-beta serine/threonine-protein kinase (Homo sapiens) (P31751 whole entry, the tested form may be a part): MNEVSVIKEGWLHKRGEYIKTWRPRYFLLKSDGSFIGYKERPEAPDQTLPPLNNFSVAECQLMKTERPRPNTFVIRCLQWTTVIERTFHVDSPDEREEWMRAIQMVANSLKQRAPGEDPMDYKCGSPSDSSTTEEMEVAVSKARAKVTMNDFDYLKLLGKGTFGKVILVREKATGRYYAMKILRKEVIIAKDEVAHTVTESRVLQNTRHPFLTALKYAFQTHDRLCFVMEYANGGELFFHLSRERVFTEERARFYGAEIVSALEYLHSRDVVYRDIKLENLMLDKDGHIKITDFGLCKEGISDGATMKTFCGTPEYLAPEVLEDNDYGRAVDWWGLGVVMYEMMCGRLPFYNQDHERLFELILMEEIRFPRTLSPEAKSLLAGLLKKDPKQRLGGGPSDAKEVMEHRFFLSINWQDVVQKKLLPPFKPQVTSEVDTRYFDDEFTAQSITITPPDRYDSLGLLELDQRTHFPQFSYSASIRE
The target in data set [11] is Mitogen-activated protein kinase kinase kinase 9 (Homo sapiens) (UniProt P80192). Briefly: Binding affinity to wild-type human partial length MLK1 (V88 to W426 residues) expressed in bacterial expression system assessed as residual binding level at 1 uM by Kinomescan method relative to control.
Sequence of Mitogen-activated protein kinase kinase kinase 9 (Homo sapiens) (P80192 whole entry, looked up, the tested form may be a part): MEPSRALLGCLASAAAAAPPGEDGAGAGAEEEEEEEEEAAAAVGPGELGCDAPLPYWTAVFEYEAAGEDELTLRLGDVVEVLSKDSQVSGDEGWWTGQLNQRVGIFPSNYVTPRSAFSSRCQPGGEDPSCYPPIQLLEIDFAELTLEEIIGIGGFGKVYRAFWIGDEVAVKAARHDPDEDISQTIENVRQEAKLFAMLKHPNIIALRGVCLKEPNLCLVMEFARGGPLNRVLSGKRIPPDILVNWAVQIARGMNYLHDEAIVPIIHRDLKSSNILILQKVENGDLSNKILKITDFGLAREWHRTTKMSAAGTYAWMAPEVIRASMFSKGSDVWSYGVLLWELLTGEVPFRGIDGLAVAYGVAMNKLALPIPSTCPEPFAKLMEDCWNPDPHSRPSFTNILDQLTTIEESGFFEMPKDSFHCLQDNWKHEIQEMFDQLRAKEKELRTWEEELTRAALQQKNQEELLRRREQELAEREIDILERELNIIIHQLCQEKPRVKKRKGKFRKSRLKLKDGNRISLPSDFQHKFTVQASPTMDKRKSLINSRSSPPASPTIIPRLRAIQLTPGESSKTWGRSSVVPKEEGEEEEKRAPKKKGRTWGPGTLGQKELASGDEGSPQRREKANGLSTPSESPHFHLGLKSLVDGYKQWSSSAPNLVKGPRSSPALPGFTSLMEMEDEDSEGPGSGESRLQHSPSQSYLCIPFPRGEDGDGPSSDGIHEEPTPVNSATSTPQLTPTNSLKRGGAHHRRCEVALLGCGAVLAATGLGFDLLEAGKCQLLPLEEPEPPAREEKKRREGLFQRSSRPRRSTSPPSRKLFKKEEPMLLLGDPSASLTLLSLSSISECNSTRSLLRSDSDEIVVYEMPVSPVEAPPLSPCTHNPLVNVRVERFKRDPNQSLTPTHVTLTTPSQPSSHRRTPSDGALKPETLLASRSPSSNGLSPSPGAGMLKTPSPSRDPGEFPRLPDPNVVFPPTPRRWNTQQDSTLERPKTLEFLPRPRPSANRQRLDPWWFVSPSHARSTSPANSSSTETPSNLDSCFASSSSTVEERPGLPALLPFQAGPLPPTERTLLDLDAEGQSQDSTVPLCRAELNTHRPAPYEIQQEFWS
The next data set concerns EOL1. Kind of data set: Antitumor activity against human EOL-1 cells xenografted in nu/nu mouse assessed as reduction in tumor cell proliferation at 25 to 100 mg/kg/day, ip by KI-67-staining based microscopic analysis. The class given is functional, organism-based. In a few lines:
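Female nu/nu mice (6 weeks) given subcutaneous right-flank injection of 5 million EOL-1 cells in PBS/Matrigel 1:1. At 200–400 mm3 tumors, randomized to groups of 6 and dosed daily i.p. for 14 days at 25, 50 or 100 mg/kg/d in 0.5% methylcellulose/0.4% Tween80. Tumor volume = W²×L/2, measured daily.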

Data set [12] deals with Dual specificity protein kinase TTK (Homo sapiens) (UniProt P33981). Kind of data set: Binding affinity to wild-type human partial length TTK (N505 to V798 residues) expressed in bacterial expression system assessed as residual binding level at 1 uM by Kinomescan method relative to control.
The target in data set [13] is RAF proto-oncogene serine/threonine-protein kinase (Homo sapiens) (UniProt P04049). Briefly: Binding affinity to wild-type human partial length RAF1 (I330 to T640 residues) expressed in bacterial expression system assessed as residual binding level at 1 uM by Kinomescan method relative to control.
For data set [14], the target named is Serine/threonine-protein kinase OSR1 (Homo sapiens) (UniProt O95747). Kind of data set: Binding affinity to wild-type human full length OSR1 (M1 to S527 residues) expressed in mammalian expression system assessed as residual binding level at 1 uM by Kinomescan method relative to control. In a few lines:
as §1

The target of data set [15] is Mitogen-activated protein kinase kinase kinase 15 (Homo sapiens) (UniProt Q6ZN16). Kind of data set: Binding affinity to wild-type human partial length MAP3K15 (T625 to L932 residues) expressed in mammalian expression system assessed as residual binding level at 1 uM by Kinomescan method relative to control.
Data set [16] concerns the target Myosin light chain kinase (Homo sapiens) (UniProt Q32MK0). Briefly: Binding affinity to wild-type human partial length MLCK (D488 to K800 residues) expressed in bacterial expression system assessed as residual binding level at 1 uM by Kinomescan method relative to control. In outline: as §2
The target in data set [17] is Serine/threonine-protein kinase pim-3 (Homo sapiens) (UniProt Q86V86). Briefly: Binding affinity to wild-type human partial length PIM3 (G16 to A317 residues) expressed in bacterial expression system assessed as residual binding level at 1 uM by Kinomescan method relative to control.
The species named for the next data set is Homo sapiens. Kind of data set: Selectivity index, ratio of GI50 for TEL-fused PDGFRbeta (unknown origin) expressed in mouse BA/F3 cells to GI50 for TEL-fused PDGFRalpha (unknown origin) expressed in mouse BA/F3 cells. It is filed as cell-based. In a few lines: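 Parental BaF3 or IL-3-independent TEL-kinase BaF3 lines, made by retroviral infection and puromycin selection, grown in RPMI 1640 with 10% FBS. Cells seeded at 1–3 × 10^4 cells/mL with serial compound concentrations for 72 h. Viability read by CellTiter-Glo luminescence or CCK-8 absorbance at 450/655 nm and normalised to DMSO. GI50 obtained by triplicate testing with linear regression. Selectivity is the ratio of the two GI50 values.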

Active and inactive are the calls of the source. The calls are words filed in the database; no cut-off is given here.

In general, AUC(0-t) refers to exposure summed from dosing to a finite time, without extrapolation to infinity. Lower therefore signals less exposure.

Sequence of Serine/threonine-protein kinase PAK 3 (Homo sapiens) (O75914 whole entry, looked up, the tested form may be a part): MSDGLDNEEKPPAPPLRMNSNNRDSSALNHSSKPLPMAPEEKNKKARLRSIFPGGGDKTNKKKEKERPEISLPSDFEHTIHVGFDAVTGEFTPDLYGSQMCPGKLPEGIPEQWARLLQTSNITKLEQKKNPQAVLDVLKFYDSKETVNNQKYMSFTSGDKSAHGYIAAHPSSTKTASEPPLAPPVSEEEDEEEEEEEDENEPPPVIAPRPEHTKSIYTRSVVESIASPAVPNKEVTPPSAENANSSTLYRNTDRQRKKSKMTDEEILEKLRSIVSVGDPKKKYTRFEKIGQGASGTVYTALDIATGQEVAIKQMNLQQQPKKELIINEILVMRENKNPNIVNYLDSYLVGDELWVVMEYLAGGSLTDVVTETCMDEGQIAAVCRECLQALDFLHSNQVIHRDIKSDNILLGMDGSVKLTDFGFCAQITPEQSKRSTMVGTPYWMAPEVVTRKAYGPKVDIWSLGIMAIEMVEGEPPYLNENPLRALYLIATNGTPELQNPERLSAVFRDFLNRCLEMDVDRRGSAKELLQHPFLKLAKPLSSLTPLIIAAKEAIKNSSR
Sequence of Ankyrin repeat and protein kinase domain-containing protein 1 (Homo sapiens) (Q8NFD2 whole entry, the tested form may be a part): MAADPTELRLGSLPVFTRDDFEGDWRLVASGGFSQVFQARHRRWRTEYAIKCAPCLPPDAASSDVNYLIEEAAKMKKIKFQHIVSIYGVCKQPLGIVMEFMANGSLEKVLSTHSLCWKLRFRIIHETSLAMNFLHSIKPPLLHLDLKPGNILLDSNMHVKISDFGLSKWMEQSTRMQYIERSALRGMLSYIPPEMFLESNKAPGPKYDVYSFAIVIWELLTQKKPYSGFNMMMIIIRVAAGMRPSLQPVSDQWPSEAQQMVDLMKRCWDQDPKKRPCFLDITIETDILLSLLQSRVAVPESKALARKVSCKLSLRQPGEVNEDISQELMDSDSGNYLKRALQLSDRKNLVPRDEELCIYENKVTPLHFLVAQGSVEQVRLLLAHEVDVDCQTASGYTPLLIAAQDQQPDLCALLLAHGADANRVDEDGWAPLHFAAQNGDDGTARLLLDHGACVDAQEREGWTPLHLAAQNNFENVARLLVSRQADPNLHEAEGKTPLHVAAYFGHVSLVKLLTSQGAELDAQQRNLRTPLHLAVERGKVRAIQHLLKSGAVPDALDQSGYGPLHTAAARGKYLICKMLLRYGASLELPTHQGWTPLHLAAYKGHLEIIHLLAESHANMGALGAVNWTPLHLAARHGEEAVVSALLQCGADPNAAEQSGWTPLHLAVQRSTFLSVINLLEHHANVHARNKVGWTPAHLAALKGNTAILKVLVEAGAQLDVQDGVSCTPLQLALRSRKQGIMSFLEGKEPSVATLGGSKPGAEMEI
Sequence of Wee1-like protein kinase (Homo sapiens) (P30291 whole entry, looked up, the tested form may be a part): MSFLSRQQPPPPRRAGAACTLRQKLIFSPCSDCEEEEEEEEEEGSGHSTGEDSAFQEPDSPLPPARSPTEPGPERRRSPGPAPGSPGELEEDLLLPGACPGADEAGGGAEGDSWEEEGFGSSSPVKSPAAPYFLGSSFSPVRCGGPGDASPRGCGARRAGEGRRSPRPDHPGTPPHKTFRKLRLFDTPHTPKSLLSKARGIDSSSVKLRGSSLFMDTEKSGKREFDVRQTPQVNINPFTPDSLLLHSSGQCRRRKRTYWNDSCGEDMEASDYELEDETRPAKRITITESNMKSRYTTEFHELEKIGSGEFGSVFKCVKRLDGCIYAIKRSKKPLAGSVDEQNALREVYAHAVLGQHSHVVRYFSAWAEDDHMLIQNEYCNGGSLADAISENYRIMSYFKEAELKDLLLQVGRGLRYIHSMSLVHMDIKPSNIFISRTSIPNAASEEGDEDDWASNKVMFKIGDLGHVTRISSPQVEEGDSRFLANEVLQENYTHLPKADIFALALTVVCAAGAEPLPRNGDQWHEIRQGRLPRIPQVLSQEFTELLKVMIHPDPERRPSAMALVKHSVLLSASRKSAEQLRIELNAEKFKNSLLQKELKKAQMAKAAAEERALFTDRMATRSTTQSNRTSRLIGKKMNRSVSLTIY
Sequence of Tyrosine-protein kinase Fgr (Homo sapiens) (P09769 2-529 limits assumed): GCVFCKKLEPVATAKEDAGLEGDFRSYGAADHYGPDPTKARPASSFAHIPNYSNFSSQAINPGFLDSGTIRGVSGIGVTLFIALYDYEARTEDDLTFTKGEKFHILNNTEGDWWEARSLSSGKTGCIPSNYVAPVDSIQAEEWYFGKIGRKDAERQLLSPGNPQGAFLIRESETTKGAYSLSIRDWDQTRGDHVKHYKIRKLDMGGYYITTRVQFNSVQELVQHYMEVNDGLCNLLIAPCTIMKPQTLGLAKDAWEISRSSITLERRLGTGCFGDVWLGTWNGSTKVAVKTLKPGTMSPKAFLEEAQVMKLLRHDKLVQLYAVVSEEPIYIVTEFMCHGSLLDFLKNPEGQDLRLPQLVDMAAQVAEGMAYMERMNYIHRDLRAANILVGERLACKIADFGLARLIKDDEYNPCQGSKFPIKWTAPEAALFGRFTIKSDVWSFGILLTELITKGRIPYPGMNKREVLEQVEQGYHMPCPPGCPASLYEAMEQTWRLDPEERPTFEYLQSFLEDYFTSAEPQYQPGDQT
Sequence of 5'-AMP-activated protein kinase catalytic subunit alpha-2 (Homo sapiens) (P54646 whole entry, looked up, the tested form may be a part): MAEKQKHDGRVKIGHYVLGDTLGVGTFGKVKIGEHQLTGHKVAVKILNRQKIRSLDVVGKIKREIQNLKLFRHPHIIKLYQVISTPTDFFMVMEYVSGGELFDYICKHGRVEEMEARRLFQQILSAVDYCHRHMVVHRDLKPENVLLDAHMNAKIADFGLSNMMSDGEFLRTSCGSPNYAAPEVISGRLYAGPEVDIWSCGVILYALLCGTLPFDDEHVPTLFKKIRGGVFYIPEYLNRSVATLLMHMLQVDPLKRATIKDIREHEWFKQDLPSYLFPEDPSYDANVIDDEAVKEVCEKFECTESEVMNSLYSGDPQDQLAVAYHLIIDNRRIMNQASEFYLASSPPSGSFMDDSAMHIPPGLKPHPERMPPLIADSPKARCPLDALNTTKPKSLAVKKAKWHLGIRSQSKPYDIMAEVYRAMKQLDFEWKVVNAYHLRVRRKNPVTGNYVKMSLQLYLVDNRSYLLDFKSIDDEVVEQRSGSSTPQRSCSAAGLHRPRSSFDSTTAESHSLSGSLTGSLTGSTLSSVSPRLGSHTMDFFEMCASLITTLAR

For `Cc1ccc(NC(=O)c2ccc(CN(CCN(C)C)C(=O)c3cccnc3)cc2)cc1Nc1nccc(-c2cccnc2)n1`, the Activity stood at 93% in data set [1]; 99% in data set [2]; 87% in data set [3]; 87% in data set [4]; 100% in [5]; 40% in data set [6]. In addition, the Activity in data set [7] turned out to be 100%; in [9], 91%; in data set [10], 100%; in [11], 88%; in data set [12], 81%; in data set [13], 100%. For the same compound, the Activity in [14] was 100%; in data set [15], 100%; in data set [16], 80%; in data set [17], 100%. Moreover, the AUC(0-t) in data set [8] was determined as 528 ng·h/mL. Moreover, the result with EOL1 was Active. For the same compound, the RatioGI50 in the data set filed under Homo sapiens is 85.
